From ChEMBL document CHEMBL4627393, “Discovery of Potent, Selective, and State-Dependent NaV1.7 Inhibitors with Robust Oral Efficacy in Pain Models: Structure-Activity Relationship and Optimization of Chroman and Indane Aryl Sulfonamides” (J Med Chem, 2020)

Experiments:
[1] = AUClast in Sprague-Dawley rat at 10 mg/kg, po measured upto 24 hrs by LC/MS-MS analysis; type: ADME, organism-based; parameters: time < 24 hr, dose 10 mg/kg, route oral; settings: in vivo
[2] = Half life in Sprague-Dawley rat at 1 mg/kg, iv measured upto 24 hrs by LC/MS-MS analysis; type: ADME, organism-based; settings: in vivo
[3] = Apparent permeability across basolateral to apical side in human Caco2 cells; type: ADME, cell-based; settings: Caco-2
[4] = AUClast in BALB/c mouse at 10 mg/kg, po measured upto 24 hrs by LC/MS-MS analysis; type: ADME, organism-based; parameters: dose 10 mg/kg, time < 24 hr, route oral; settings: in vivo
[5] = Unbound drug concentration in plasma of formalin-induced C57BL/6 mouse model of nociceptive pain at 3 mg/kg, po administered 30 mins before formalin stimulation and measured after 40 mins; type: ADME, organism-based; settings: in vivo
Procedure, shortened: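 Mice were dosed orally at 3 mg/kg 30 min before formalin challenge. Nociceptive behaviour was scored at 0–5 min (phase I) and 10–40 min (phase II). Plasma was collected at the end of the study, and the unbound drug concentration was determined.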

[6] = Metabolic stability in rat liver microsomes assessed as metabolic rate at 1 uM preincubated for 5 mins followed by NADPH addition and measured up to 30 mins by LC/MS-MS analysis; type: ADME, Microsome; settings: 0.5 h
[7] = AUClast in female cynomolgus monkey at 150 mg/kg, po; type: ADME, organism-based, Macaca fascicularis; parameters: dose 150 mg/kg, time 0 - last, route oral; settings: in vivo
[8] = AUClast in Sprague-Dawley rat at 1 mg/kg, iv measured upto 24 hrs by LC/MS-MS analysis; type: ADME, organism-based; parameters: dose 1 mg/kg, time < 24 hr, route intravenous; settings: in vivo
[9] = Drug concentration in brain of formalin-induced C57BL/6 mouse model of nociceptive pain at 30 mg/kg, […]; type: ADME, organism-based; settings: po
[10] = Clearance in Sprague-Dawley rat at 1 mg/kg, iv measured upto 24 hrs by LC/MS-MS analysis; type: ADME, organism-based; settings: in vivo
[11] = Half life in BALB/c mouse at 1 mg/kg, iv measured upto 24 hrs by LC/MS-MS analysis; type: ADME, organism-based; settings: in vivo
[12] = Metabolic stability in dog liver microsomes assessed as metabolic rate at 1 uM preincubated for 5 mins followed by NADPH addition and measured up to 30 mins by LC/MS-MS analysis; type: ADME, Canis lupus familiaris, Microsome; settings: 0.5 h
[13] = Cmax in BALB/c mouse at 1 mg/kg, iv measured upto 24 hrs by LC/MS-MS analysis; type: ADME, organism-based; parameters: dose 1 mg/kg, route intravenous; settings: in vivo
[14] = Lipophilicity, log D of the compound; type: physicochemical; settings: octanol/water
[15] = Volume of distribution at steady state in BALB/c mouse at 1 mg/kg, iv measured upto 24 hrs by LC/MS-MS analysis; type: ADME, organism-based; settings: in vivo, read-out: Vdss
Procedure, shortened: (§1)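 Pharmacokinetics were run with an IV dose of 1 mg/kg and a PO dose of 10 mg/kg. Parameters reported were AUClast, Cmax, CL, T1/2, Vss and %F.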

[16] = Oral bioavailability in BALB/c mouse at 10 mg/kg measured upto 24 hrs by LC/MS-MS analysis; type: ADME, organism-based; settings: in vivo; procedure, shortened: as §1
[17] = Tmax in male cynomolgus monkey at 150 mg/kg, po; type: ADME, organism-based, Macaca fascicularis; settings: in vivo
Procedure, shortened: (§2)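 Cynomolgus monkeys, 3 male and 3 female, were given a single oral gavage dose of 150 mg/kg. Animals were watched for emesis. Tmax was recorded separately for males and females.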

[18] = Cmax in Sprague-Dawley rat at 10 mg/kg, po measured upto 24 hrs by LC/MS-MS analysis; type: ADME, organism-based; parameters: dose 10 mg/kg, route oral; settings: in vivo
[19] = Metabolic stability in mouse liver microsomes assessed as metabolic rate at 1 uM preincubated for 5 mins followed by NADPH addition and measured up to 30 mins by LC/MS-MS analysis; type: ADME, Microsome; settings: 0.5 h
[20] = Metabolic stability in human liver microsomes assessed as metabolic rate at 1 uM preincubated for 5 mins followed by NADPH addition and measured up to 30 mins by LC/MS-MS analysis; type: ADME, Microsome; settings: 0.5 h
[21] = Cmax in female cynomolgus monkey at 150 mg/kg, po; type: ADME, organism-based, Macaca fascicularis; parameters: dose 150 mg/kg, route oral; settings: in vivo
[22] = AUClast in male cynomolgus monkey at 150 mg/kg, po; type: ADME, organism-based, Macaca fascicularis; parameters: dose 150 mg/kg, route oral, time 0 - last; settings: in vivo
[23] = Oral bioavailability in Sprague-Dawley rat at 10 mg/kg measured upto 24 hrs by LC/MS-MS analysis; type: ADME, organism-based; settings: in vivo; procedure, shortened: as §1
[24] = Metabolic stability in monkey liver microsomes assessed as metabolic rate at 1 uM preincubated for 5 mins followed by NADPH addition and measured up to 30 mins by LC/MS-MS analysis; type: ADME, Macaca mulatta, Microsome; settings: rhesus monkey, 0.5 h
[25] = Apparent permeability across apical to basolateral side in human Caco2 cells; type: ADME, cell-based; settings: Caco-2
[26] = Cmax in male cynomolgus monkey at 150 mg/kg, po; type: ADME, organism-based, Macaca fascicularis; parameters: dose 150 mg/kg, route oral; settings: in vivo
[27] = Cmax in BALB/c mouse at 10 mg/kg, po measured upto 24 hrs by LC/MS-MS analysis; type: ADME, organism-based; parameters: dose 10 mg/kg, route oral; settings: in vivo
[28] = Tmax in female cynomolgus monkey at 150 mg/kg, po; type: ADME, organism-based, Macaca fascicularis; settings: in vivo; procedure, shortened: as §2
[29] = AUClast in BALB/c mouse at 1 mg/kg, iv measured upto 24 hrs by LC/MS-MS analysis; type: ADME, organism-based; parameters: time < 24 hr, dose 1 mg/kg, route intravenous; settings: in vivo
[30] = Cmax in Sprague-Dawley rat at 1 mg/kg, iv measured upto 24 hrs by LC/MS-MS analysis; type: ADME, organism-based; parameters: dose 1 mg/kg, route intravenous; settings: in vivo
[31] = Clearance in BALB/c mouse at 1 mg/kg, iv measured upto 24 hrs by LC/MS-MS analysis; type: ADME, organism-based; settings: in vivo
[32] = Volume of distribution at steady state in Sprague-Dawley rat at 1 mg/kg, iv measured upto 24 hrs by LC/MS-MS analysis; type: ADME, organism-based; settings: in vivo, read-out: Vdss

AUC(0-t) at 24 h [1]: 46 µM·h | half-life [2]: 2.7 h | Papp B→A [3]: 36.7 ×10⁻⁶ cm/s | AUC(0-t) at 24 h [4]: 84 µM·h | Cp(f) [5]: 0.343 µM | Drug metabolism [6]: 0.04 nmol/min/mg | AUC(0-t) [7]: 601 µM·h | AUC(0-t) at 24 h [8]: 7.9 µM·h | concentration at 40 min [9]: 2.1 µM | clearance [10]: 4.9 mL/min/kg | half-life [11]: 2.8 h | Drug metabolism [12]: 0.02 nmol/min/mg | Cmax [13]: 2 µM | logD [14]: 2.4 | Vd [15]: 0.8 L/kg | bioavailability [16]: 99% | Tmax [17]: 2 h | Cmax [18]: 10.9 µM | Drug metabolism [19]: 0.03 nmol/min/mg | Drug metabolism [20]: 0.03 nmol/min/mg | Cmax [21]: 69 µM | AUC(0-t) [22]: 684 µM·h | bioavailability [23]: 58% | Drug metabolism [24]: 0.03 nmol/min/mg | Papp A→B [25]: 31.5 ×10⁻⁶ cm/s | Cmax [26]: 66 µM | Cmax [27]: 18 µM | Tmax [28]: 1.5 h | AUC(0-t) at 24 h [29]: 8.5 µM·h | Cmax [30]: 2.5 µM | clearance [31]: 3.3 mL/min/kg | Vd [32]: 1 L/kg
SMILES: Cn1nccc1-c1cc(C(F)(F)F)ccc1[C@H]1CCc2cc(S(=O)(=O)Nc3ncccn3)ccc21
